# Data reported in paper PMC4455950 (Journal of the American Chemical Society, 2008).
# “Also recorded” adds a separate entry of the source. Read-outs that look alike come from different tables or passages of the source.
# Legend:
# [1] = tested on: human Vα24+ NKT cell line cocultured with Hela cells transfected with human CD1d; experiment: Cytokine secretion assay using human NKT cell lines; format: cell-based; settings: for IFN-γ secretion normalized to α-GalCer / IL-4 secretion normalized to α-GalCer: 10 ng/mL glycolipid, 24 h, ELISA, relative to α-GalCer = 1.00; for IFN-γ/IL-4 ratio: IFN-γ ratio/IL-4 ratio, normalized to α-GalCer
# Outline: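 Vα24+ NKT lines come from bead-isolated leukopak T cells. They were expanded 10 days on irradiated (3000 rads) CD14-derived immature DCs with 100 ng/mL α-GalCer and 10 IU/mL IL-2. Assay: 20 000 NKT cells plus 2 × 10^4 irradiated (10 000 rads) human CD1d-transfected HeLa cells, 10 ng/mL test compound, 24 h. Supernatant IFN-γ or IL-4 by ELISA, normalised to α-GalCer; triplicate, mean ± SD.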
# [2] = target: T1, mCD1d:Ig fusion protein (dimeric CD1d) (Mus musculus, UniProt P11609); experiment: Competitive binding assay on microarray; settings: for binding with CD1d stronger than α-GalCer: relative to α-GalCer
# T1 sequence (P11609 22-305 limits assumed): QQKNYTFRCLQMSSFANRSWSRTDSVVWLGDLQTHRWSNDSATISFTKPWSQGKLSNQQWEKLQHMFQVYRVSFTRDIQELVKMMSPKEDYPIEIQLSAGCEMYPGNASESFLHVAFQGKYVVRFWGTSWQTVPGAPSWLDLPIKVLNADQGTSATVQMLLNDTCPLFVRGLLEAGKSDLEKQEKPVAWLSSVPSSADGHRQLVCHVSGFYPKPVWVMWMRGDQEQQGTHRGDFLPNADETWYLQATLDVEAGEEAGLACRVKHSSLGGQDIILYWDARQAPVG
# T1 sequence (P01887 21-119 partner): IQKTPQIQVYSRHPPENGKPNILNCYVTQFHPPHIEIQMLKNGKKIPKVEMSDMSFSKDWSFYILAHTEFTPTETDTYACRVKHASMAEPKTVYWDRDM
# Outline: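 Glass slides carry a covalently attached amine-linked α-GalCer analogue printed at 100 μM. Test compound (400 to 0.1 μM, 1.0% DMSO) is preincubated with dimeric mCD1d:Ig (500 nM) for 5–8 h. Mixture goes on slides 1 h at room temperature, humidified. Detection uses precomplexed biotinylated rat anti-mCD1d (20 μg/mL) plus Cy3-streptavidin (10 μg/mL), 1 h, then a 595 nm scan. Ki is fitted to a competitive surface-binding equation.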
# CD1d [3] = settings: read-out: dissociation constant from IEF; cited from earlier work
# CD1d [4] = settings: read-out: dissociation constant from ITC; cited from earlier work
Compound,binding with CD1d stronger than α-GalCer [2],binding enhancement compared with parent compound 13 ([2]; relative to compound 13),binding to CD1d (in words) [2],Ki [2],"Ki versus KD,surf (fold) ([2]; solution Ki compared with KD,surf of surface α-GalCer)",IFN-γ secretion normalized to α-GalCer [1],IL-4 secretion normalized to α-GalCer [1],IFN-γ/IL-4 ratio [1],IFN-γ production (in words) [1],Kd (CD1d [3]),Kd (CD1d [4])
CCCCCCCCCCCCCC[C@@H](O)[C@@H](O)[C@H](CO[C@H]1O[C@H](CO)[C@H](O)[C@H](O)[C@H]1O)NC(=O)CCCCCCCc1ccc(OC)cc1 [Compound 19],–,–,–,–,–,2.25 ± 0.06,0.79 ± 0.06,2.85 ± 0.10,highest IFN-γ cytokine production,–,–
CCCCCCCCCCCCCC[C@@H](O)[C@@H](O)[C@H](CO[C@H]1O[C@H](CO)[C@H](O)[C@H](O)[C@H]1O)NC(=O)CCCCCCCc1ccc(C(F)(F)F)cc1 [Compound 20],–,–,–,–,–,1.43 ± 0.07,0.76 ± 0.08,1.88 ± 0.08,–,–,–
CCCCCCCCCCCCCC[C@@H](O)[C@@H](O)[C@H](CO[C@H]1O[C@H](CO)[C@H](O)[C@H](O)[C@H]1O)NC(=O)CCCCCCCCCCc1ccc(-c2ccccc2)cc1 [Compound 25],–,–,lower binding activity,–,–,0.33 ± 0.001,0.61 ± 0.06,0.55 ± 0.04,less IFN-γ production,–,–

# Second part, led by results:
binding with CD1d stronger than α-GalCer [2],binding enhancement compared with parent compound 13 ([2]; relative to compound 13),binding to CD1d (in words) [2],Ki [2],"Ki versus KD,surf (fold) ([2]; solution Ki compared with KD,surf of surface α-GalCer)",Compound,IFN-γ secretion normalized to α-GalCer [1],IL-4 secretion normalized to α-GalCer [1],IFN-γ/IL-4 ratio [1],IFN-γ production (in words) [1],Kd (CD1d [3]),Kd (CD1d [4])
approximately 1 order of magnitude,–,–,–,–,CCCCCCCCCCCCCCC(O)C(O)C(COC1OC(CO)C(O)C(O)C1O)NC(=O)CCCCCCCc1ccccc1 (centres unmarked) [Compound 13],1.80 ± 0.15,0.87 ± 0.27,2.07 ± 0.26,–,–,–
2 order of magnitude,approximately 1 order of magnitude,–,–,–,CCCCCCCCCCCCCCC(O)C(O)C(COC1OC(CO)C(O)C(O)C1O)NC(=O)CCCCCCCc1ccc(F)cc1 (centres unmarked) [Compound 18],2.39 ± 0.13,0.80 ± 0.09,3.00 ± 0.16,highest IFN-γ cytokine production; also recorded: highest IFN-γ secretion,–,–
–,–,–,16 ± 2.1 µM,30–140 fold,"CCCCCCCCCCCCCCCCCCCCCCCCCC(=O)N[C@@H](CO[C@H]1O[C@H](CO)[C@H](O)[C@H](O)[C@H]1O)[C@H](O)[C@H](O)CCCCCCCCCCCCCC [α-GalCer, α-galactosylceramide, reference compound]",1.00,1.00,1.00,–,5.9 µM,9.7 µM
